Screening data (PubChem BioAssay)
Shown are actives, neighbours in structure and some others; about 4.6% of the full set was active somewhere.
CHO parental Ca – counter-screen for OX1R antagonists: effect in parental CHO cells; AID 463079; inhibition, % at 5.6 µM; actives 0.63% (n = 330,000); parental CHO-K1, ATP-induced calcium, Fluo-8 fluorescence;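 active = inhibition above that plate's mean sample inhibition plus 3 SD, cut at about 26% in these data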
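Test system: untransfected parental CHO cell line. Compound: one dose, 5.6 µM nominal. Detection: intracellular calcium via Fluo-8 no-wash fluorescent dye. Measure: % inhibition. Benchmarks: ATP-challenged DMSO wells low, unchallenged DMSO wells high.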
TAAR1 agonist – human TAAR1 agonism | Q96RJ0 | AID 624467 | CHO RD-HGA16 TAAR1, Fluo-8 calcium fluorescence; vehicle wells 0%, saturating PEA agonist 100% | actives 0.99% (n = 360,000) | activation, % at 3 µM;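 active = activation above the mean activation of all test compounds in the run plus 3 SD, cut at about 38% in these data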
Target sequence (Q96RJ0 whole entry, looked up): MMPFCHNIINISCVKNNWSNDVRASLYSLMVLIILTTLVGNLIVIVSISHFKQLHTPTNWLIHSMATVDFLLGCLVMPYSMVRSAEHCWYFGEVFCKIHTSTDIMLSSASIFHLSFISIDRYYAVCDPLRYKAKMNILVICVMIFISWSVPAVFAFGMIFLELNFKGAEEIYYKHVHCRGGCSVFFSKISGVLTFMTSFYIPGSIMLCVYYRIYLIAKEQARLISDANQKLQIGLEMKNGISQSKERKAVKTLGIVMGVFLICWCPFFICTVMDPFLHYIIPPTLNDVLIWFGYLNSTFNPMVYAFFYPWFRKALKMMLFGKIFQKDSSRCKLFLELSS
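Test system: RD-HGA16 (CHO) cells co-expressing Gα16 and hTAAR1; dosing: one-point dosing at 3 µM (nominal); timing: 17-24 h seeding, 75 min 37 °C dye, 30 min RT; signal: kinetic Fluo-8 calcium fluorescence; read-out basis: % activation relative to PEA EC100 response; controls: DMSO and PEA EC100; replicates: n 1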
TAAR1 antag – antagonists of human TAAR1; Q96RJ0; CHO RD-HGA16 TAAR1, Fluo-8 calcium fluorescence, antagonist; actives 1.5% (n = 360,000); AID 624466; inhibition, % at 3 µM;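 active = inhibition above a per-plate cutoff, the mean inhibition of test compounds on that plate plus 3 SD, cut at about 49% in these data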
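Assay system: CHO-derived RD-HGA16 cells stably expressing human TAAR1 plus Gα16. Timing: 140 s kinetic read after compound, 140 s after agonist. Technique: kinetic Fluo-8 calcium fluorescence measurement. Measure: % inhibition of agonist calcium response.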
OX1R antag-1 – antagonists of human orexin 1 receptor (OX1R). actives 1.8% (n = 330,000). OX1R-expressing cells, FRET antagonist read-out. inhibition, % at 6.6 µM. O43613; in the data active = inhibition mostly above about 38%, no sharp cut-off; inactive = mostly below about 40%
Target sequence (O43613 whole entry, looked up): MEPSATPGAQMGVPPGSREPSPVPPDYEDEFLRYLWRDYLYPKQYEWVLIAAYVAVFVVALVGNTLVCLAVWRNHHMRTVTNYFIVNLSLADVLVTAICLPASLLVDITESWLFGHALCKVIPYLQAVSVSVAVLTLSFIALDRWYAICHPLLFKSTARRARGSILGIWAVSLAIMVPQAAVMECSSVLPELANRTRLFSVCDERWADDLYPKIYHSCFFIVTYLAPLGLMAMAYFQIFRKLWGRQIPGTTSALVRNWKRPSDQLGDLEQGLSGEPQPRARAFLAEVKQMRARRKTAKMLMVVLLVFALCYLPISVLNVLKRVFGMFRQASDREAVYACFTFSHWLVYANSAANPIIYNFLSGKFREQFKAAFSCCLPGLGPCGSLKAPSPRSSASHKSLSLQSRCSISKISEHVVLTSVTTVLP
GPR7 antag – blocks human GPR7 receptor signaling | GPR7-expressing cells, fluorescence antagonist assay | actives 1.1% (n = 290,000) | inhibition, % at 4.4 µM; in the data active = inhibition above about 16%, passing the limit was not always enough;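 note: cells stimulated with the agonist NPW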
OX1R antag-2 – antagonists of human orexin 1 receptor; O43613; CHO/OX1R cells, Fluo-8 calcium fluorescence, orexin A; inhibition, % at 5 µM; actives 0.43% (n = 330,000);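 active = inhibition above its plate's threshold, mean inhibition of all tested compounds on the plate plus 3 SD, cut at about 37% in these data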
TAAR1 nonsel count – nonselective antagonism, TAAR1 counter-screen; shares compounds with TAAR1 antag; counterscreen cell line, calcium fluorescence, antagonist mode; inhibition, % at 3 µM; actives 77% (n = 2,400); in the data active = inhibition above about 22%;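 note: CHO-Ga16 host cells stimulated with ATP at an EC80 level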
TAAR1 antag conf – human TAAR1 antagonism, confirmed; shares compounds with TAAR1 antag; TAAR1-expressing cells, fluorescence antagonist read-out; inhibition, % at 3 µM; actives 40% (n = 2,400); in the data active = inhibition above about 49%;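 note: CHO-Ga16 host cells challenged with agonist PEA near its EC80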
Ga16 ag counter-1 – nonselective Ga16 agonist in TAAR1 antagonist counter-screen; shares compounds with TAAR1 antag; Ga16-expressing cells, calcium fluorescence, agonist counterscreen; activation, % at 3 µM; actives 18% (n = 2,400); AID 651953; in the data active = activation above about 12%
TAAR1 ag count – activates human TAAR1 in antagonist counter-screen | shares compounds with TAAR1 antag | hTAAR1 cell line, fluorescence activation, agonist mode | activation, % at 3 µM | actives 2% (n = 2,400) | AID 651955; in the data active = activation above about 37%;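 note: CHO cells stably expressing TAAR1 with calcium dye readout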
TAAR1 ag confirm – confirmation of human TAAR1 agonists; shares compounds with TAAR1 agonist; CHO RD-HGA16 TAAR1, Fluo-8 calcium fluorescence; scaled: DMSO 0%, maximal phenethylamine 100%; activation, % at 3 µM; actives 82% (n = 2,400); AID 651783;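 active = activation above a cutoff set at the run's mean compound activation plus 3 SD, cut at about 39% in these data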
Ga16 ag counter-2 – nonselective agonist in parental cells, TAAR1 agonist counter-screen; shares compounds with TAAR1 agonist; CHO-Ga16 parental, Fluo-8 calcium fluorescence; normalized to maximal ATP response, DMSO zero; activation, % at 3 µM; actives 50% (n = 2,400);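 active = activation above the run cutoff, the mean activation over all tested wells plus 3 SD, cut at about 12% in these data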
TAAR1 desensitize – counter-screen for human TAAR1 agonists: agonists that desensitize TAAR1; shares compounds with TAAR1 agonist; CHO RD-HGA16 hTAAR1, Fluo-8 calcium, beta-PEA response inhibition; inhibition, % at 3 µM; actives 46% (n = 2,400); AID 651951;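 active = inhibition above the run cutoff, the mean inhibition of all test compounds plus 3 SD, cut at about 49% in these data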;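 note: beta-PEA stimulus applied at its EC80; loss of beta-PEA calcium signal after compound pretreatment read as receptor desensitization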
Ga16 antag count – nonselective Ga16 antagonist in TAAR1 agonist counter-screen. actives 39% (n = 2,400). inhibition, % at 3 µM. CHO-Ga16 ATP-induced calcium, Fluo-8 fluorescence. shares compounds with TAAR1 agonist. AID 651952;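 active = inhibition above the plate's mean compound inhibition plus 3 SD, computed per plate, cut at about 22% in these data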
Large screens that a line does not name were inactive (follow-up assays come after a bar, where shown).

COc1ccc(CCC(=O)NCCS(=O)(=O)N2CCN(c3ccccc3OC)CC2)cc1	TAAR1 antag 59 | TAAR1 nonsel count 34 | TAAR1 antag conf 52 | Ga16 ag counter-1 14 | TAAR1 ag count inactive
O=C1N[C@@H](c2ccccc2)COC(=O)[C@H](Cc2ccc(F)cc2)CC/C=C/C[C@@H]1CC(=O)N(CCO)Cc1ccccc1	none (no result: GPR7 antag)
COc1ccccc1NC(=O)Nc1nc(CC(=O)Nc2cccc(F)c2)cs1	none (no result: GPR7 antag)
COc1cccc(NC(=S)N2CCC(C(=O)c3ccc(F)cc3)CC2)c1	none (no result: CHO parental Ca, OX1R antag-1, GPR7 antag, OX1R antag-2)
CNC(=O)c1ccsc1NC(=O)c1sc2ccccc2c1Cl	TAAR1 antag 71, OX1R antag-1 56 | TAAR1 nonsel count 35 | TAAR1 antag conf 50 | Ga16 ag counter-1 inactive | TAAR1 ag count inactive
Cc1ccc(NC(=O)CN(C)S(=O)(=O)c2cccc3nsnc23)cc1	none
O=C(NCCc1ccccc1Cl)[C@@H]1CCCN1C(=O)[C@@H](NS(=O)(=O)c1ccc(F)cc1F)c1ccccc1	TAAR1 agonist 40.9, TAAR1 antag 55.5 (no result: CHO parental Ca, OX1R antag-1, GPR7 antag, OX1R antag-2) | TAAR1 ag confirm 57.0 | Ga16 ag counter-2 inactive | TAAR1 desensitize 69.3 | Ga16 antag count inactive
CNC(=S)NCC(O)c1ccc([N+](=O)[O-])cc1 (stereo not given)	none
O=C(NCC1CCCO1)c1cc2c([nH]c3ccccc32)c(-c2cccc(Br)c2)n1 (stereo not given)	TAAR1 antag 75 | TAAR1 nonsel count 34 | TAAR1 antag conf 58 | Ga16 ag counter-1 inactive | TAAR1 ag count inactive
O=C(Nc1nc(-c2nc3ccccc3s2)cs1)c1ccc(S(=O)(=O)N2CCOCC2)cc1	CHO parental Ca 32, TAAR1 antag 69, OX1R antag-1 67 | TAAR1 nonsel count 52 | TAAR1 antag conf 70 | Ga16 ag counter-1 22 | TAAR1 ag count inactive
COc1ccc(-c2cc(C(=O)Nc3c(C)n(C)n(-c4ccccc4)c3=O)c3ccccc3n2)cc1	TAAR1 antag 58.5 | TAAR1 nonsel count 25.6 | TAAR1 antag conf inactive | Ga16 ag counter-1 inactive | TAAR1 ag count inactive
O=C(c1cc(-c2cccs2)nc2ccccc12)N1CCN(S(=O)(=O)c2cccc(F)c2)CC1	TAAR1 antag 52.1 | TAAR1 nonsel count 33.9 | TAAR1 antag conf inactive | Ga16 ag counter-1 inactive | TAAR1 ag count inactive
Cc1cc(C)nc(SCC(=O)NN=Cc2ccc(C)o2)n1	none (no result: GPR7 antag)
CCC1CCCCN1S(=O)(=O)c1ccc(C(=O)Nc2nnc(C3CC3)o2)cc1 (stereo not given)	none
Cc1cc(C(=O)COC(=O)Cn2c(C(F)(F)F)nc3ccccc32)c(C)n1Cc1ccco1	TAAR1 antag 50.8 | TAAR1 nonsel count inactive | TAAR1 antag conf inactive | Ga16 ag counter-1 inactive | TAAR1 ag count inactive
Cc1cc(=O)[nH]c(Nc2ccc(N(C)C)cc2)n1	none
COc1ccc2c(C(=O)NCc3ccc4c(c3)OCO4)c(-c3ccc(S(C)(=O)=O)cc3)sc2c1	TAAR1 antag 64 (no result: GPR7 antag) | TAAR1 nonsel count 36 | TAAR1 antag conf 55 | Ga16 ag counter-1 inactive | TAAR1 ag count inactive
O=C(c1ccccn1)N1CCCC(N2CCN(c3ccc(F)cc3)CC2)C1 (stereo not given)	none
O=C(COC(=O)c1ccc(Cl)nc1)Nc1ccccc1OC(F)F	none
Clc1ccc(CNC2CCN(Cc3ccccc3)CC2)cc1	none
Cc1ccc2c(c1)nnn2C1CCN(S(=O)(=O)c2ccc(C(=O)O)cc2)CC1	none
O=C(CNC(=O)c1nc[nH]c1C(=O)NCC(=O)OCc1ccccc1)OCc1ccccc1	TAAR1 antag 69.3 | TAAR1 nonsel count 36.6 | TAAR1 antag conf 56.4 | Ga16 ag counter-1 inactive | TAAR1 ag count inactive
Cc1cc(C)n(-c2ccc(C(=O)Nc3ccc(C)c(S(=O)(=O)N4CCOCC4)c3)cc2)n1	TAAR1 antag 78 | TAAR1 nonsel count 41 | TAAR1 antag conf 55 | Ga16 ag counter-1 14 | TAAR1 ag count inactive
Cc1ccccc1S(=O)(=O)NC(=O)C1(C)CCN1C(=O)Cc1cccs1 (stereo not given)	none (no result: CHO parental Ca, OX1R antag-1, GPR7 antag, OX1R antag-2)
CCCN1CCCCC(NC(=O)c2c(F)cccc2F)C1=O (stereo not given)	none (no result: CHO parental Ca, OX1R antag-1, GPR7 antag, OX1R antag-2)
Cc1cc(=O)oc2cc(O)cc(OCc3ccccc3)c12	none (no result: CHO parental Ca, OX1R antag-1, GPR7 antag, OX1R antag-2)
COc1ccccc1N(C)S(=O)(=O)c1ccc(C(=O)N(C)Cc2ccc(Cl)s2)cc1	TAAR1 antag 51 (no result: GPR7 antag) | TAAR1 nonsel count 27 | TAAR1 antag conf inactive | Ga16 ag counter-1 inactive | TAAR1 ag count inactive
OC(Cn1ccnc1)c1ccc(Cl)cc1Cl (stereo not given)	none
CCOC(=O)C1=C(COC(=O)c2ccc(OC)c(S(=O)(=O)N3CCOCC3)c2)NC(=O)NC1C (stereo not given)	none (no result: CHO parental Ca, OX1R antag-1, GPR7 antag, OX1R antag-2)
CCOC(=O)c1cc(-c2ccccc2)n(CC2CC(c3ccc(OC)cc3)=NO2)n1 (stereo not given)	TAAR1 antag 74.8 | TAAR1 nonsel count 30.2 | TAAR1 antag conf 50.7 | Ga16 ag counter-1 inactive | TAAR1 ag count inactive
CC(C)NC(=O)Nc1cccc2c1O[C@H](CN(C)C(=O)Nc1ccc(C(F)(F)F)cc1)[C@@H](C)CN([C@H](C)CO)C2=O	none (no result: GPR7 antag)
CCOc1ccccc1NC(=O)c1cc(-c2ccncc2)nc2c(Cl)cccc12	TAAR1 antag 71 (no result: CHO parental Ca, OX1R antag-1, OX1R antag-2) | TAAR1 nonsel count inactive | TAAR1 antag conf inactive | Ga16 ag counter-1 inactive | TAAR1 ag count inactive
